We go through 1 compound from ChEMBL document CHEMBL4138319, “Discovery, Synthesis, Pharmacological Profiling, and Biological Characterization of Brintonamides A-E, Novel Dual Protease and GPCR Modulators from a Marine Cyanobacterium” (J Med Chem, 2018).

Calls of active or inactive are those of the source. The calls are words filed in the database; no cut-off is given here. Square brackets hold non-standard residues; d marks the D form. Peptide text beside a SMILES is read from it. * marks the point of attachment. X1 = CC[C@H](C)[C@@H](OC(=O)/C=C/c1ccccc1)C(=O)*; dNMeF = CN[C@H](Cc1ccccc1)C(=O)O; NMeL = CN[C@@H](CC(C)C)C(=O)O

One assay has as its system MDA-MB-231. As to the kind of experiment: Antiproliferative activity against human MDA-MB-231 cells after 48 hrs by MTT assay. In kind it is functional, cell-based. The following applies: Homo sapiens, MDA-MB-231, 48 h; read-out: IC50. The gist of the method:
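MDA-MB-231 cells are grown in DMEM with 10% FBS and seeded at 10,000 cells/well for 24 h. Cells are then exposed to graded compound concentrations or DMSO for 48 h. Viability is measured by MTT.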

The target in assay [1] is T1, Kallikrein-7 (Homo sapiens, UniProt P49862). As to the kind of experiment: Inhibition of recombinant human kallikrein 7 assessed as decrease in cleavage of E-cadherin at 10 uM after 30 mins or 2 hrs by silver staining based SDS-PAGE analysis.
T1 sequence (P49862 30-253 limits assumed): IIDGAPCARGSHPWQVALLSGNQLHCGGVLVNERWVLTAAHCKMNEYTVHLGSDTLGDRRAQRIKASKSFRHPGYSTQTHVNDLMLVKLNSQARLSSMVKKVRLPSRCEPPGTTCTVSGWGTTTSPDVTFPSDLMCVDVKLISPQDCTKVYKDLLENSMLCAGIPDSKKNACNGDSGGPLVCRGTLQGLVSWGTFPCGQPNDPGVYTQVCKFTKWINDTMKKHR
Assay [2] has as its target Somatostatin receptor type 3 (Homo sapiens, UniProt P32745). As to the kind of experiment: Antagonist activity at human SSTR3 expressed in HEK293 cells assessed as [Tyr1]-somatostatin 14-induced beta-arrestin recruitment at 10 uM pre-incubated for 30 mins before [Tyr1]-somatostatin 14 stimulation for 90 or 180 mins by chemiluminescence method. Type of assay: functional, cell-based. Set-up: scale not given: the % may be the effect or the level left. (Activated receptors often draw arrestin, which recruitment assays turn into a signal.)

Assay [3] has as its target T2, C-C chemokine receptor type 10 (Homo sapiens) (UniProt P46092).
T2 sequence (whole entry): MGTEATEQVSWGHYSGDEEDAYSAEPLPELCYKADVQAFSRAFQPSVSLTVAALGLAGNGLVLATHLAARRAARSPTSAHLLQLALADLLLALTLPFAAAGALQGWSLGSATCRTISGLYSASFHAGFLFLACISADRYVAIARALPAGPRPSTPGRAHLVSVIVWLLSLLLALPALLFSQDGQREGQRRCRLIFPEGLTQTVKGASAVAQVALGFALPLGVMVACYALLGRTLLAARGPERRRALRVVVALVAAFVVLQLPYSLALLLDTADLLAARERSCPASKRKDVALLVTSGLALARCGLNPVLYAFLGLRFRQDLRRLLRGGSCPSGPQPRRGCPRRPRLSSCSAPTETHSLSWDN
As to the kind of experiment: Antagonist activity at CCR10 in human MDA-MB-231 cells assessed as inhibition of CCL27-induced proliferation preincubated for 2 hrs followed by CCL27 addition measured after 48 hrs by MTT assay. Type of assay: functional, cell-based. The gist of the method:
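MDA-MB-231 cells are seeded at 10,000/well in serum-free DMEM for 24 h, then pretreated with compound for 2 h. CCL27 is added at 1 μg/mL final for 48 h. Viability is measured by MTT and compared with solvent control, mean ± SD, n = 3.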

The target of assay [4] is T1, Kallikrein-7. Nature of the assay: Inhibition of recombinant human kallikrein 7 assessed as decrease in cleavage of desmoglein-2 at 10 uM after 30 mins or 2 hrs by silver staining based SDS-PAGE analysis.
In another assay the test system is MDA-MB-468. Nature of the assay: Antimigratory activity against human MDA-MB-468 cells at 0.1 to 10 uM after 48 hrs. In kind it is functional, cell-based. The gist of the method: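 Transwell migration through an 8 μm pore membrane. 5000 MDA-MB-468 cells in DMEM with 10% FBS are treated with graded compound concentrations or solvent on both sides for 48 h at 37 °C. Migrated cells are stained with crystal violet and counted. Run in triplicate.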

For assay [5], the target named is Atypical chemokine receptor 3 (Homo sapiens, UniProt P25106). Nature of the assay: Agonist activity at human CXCR7 expressed in CHOK1 cells assessed as induction of beta-arrestin recruitment at 20 uM by chemiluminescence method. Type of assay: functional, cell-based.
Atypical chemokine receptor 3, sequence (P25106 whole entry): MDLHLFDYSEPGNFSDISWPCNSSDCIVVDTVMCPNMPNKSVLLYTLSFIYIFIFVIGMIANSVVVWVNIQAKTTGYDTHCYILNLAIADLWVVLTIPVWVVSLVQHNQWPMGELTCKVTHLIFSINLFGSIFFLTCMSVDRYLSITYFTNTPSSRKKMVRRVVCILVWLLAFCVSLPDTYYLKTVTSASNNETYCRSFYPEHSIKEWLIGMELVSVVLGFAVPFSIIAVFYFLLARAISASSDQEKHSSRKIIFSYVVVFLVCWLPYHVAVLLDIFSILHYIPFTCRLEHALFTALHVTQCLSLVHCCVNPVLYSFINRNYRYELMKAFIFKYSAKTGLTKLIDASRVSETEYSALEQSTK
Assay [6] has as its target T1, Kallikrein-7. Nature of the assay: Inhibition of kallikrein 7 (unknown origin) using fluorescently labeled peptide substrate by fluorescence assay. The gist of the method: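 KLK7 follow-up: 10-dose titrations, 3-fold serial dilution from 100 μM, in duplicate, with gabexate mesylate as positive control. Fluorescence from the labeled peptide substrate is monitored over time, and the initial linear slope (signal/min) is used to derive IC50.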

Assay [7] concerns the target T2, C-C chemokine receptor type 10 (Homo sapiens). Nature of the assay: Antagonist activity at human CCR10 expressed in human U2OS cells assessed as inhibition of CCL27-induced beta-arrestin recruitment at 10 uM pre-incubated for 30 mins before CCL27 stimulation for 90 or 180 mins by chemiluminescence method. Type of assay: functional, cell-based. Set-up: scale not given: the % may be the effect or the level left.

Assay [8] deals with T3, C-C chemokine receptor type 10 (Homo sapiens, UniProt P46092).
T3 sequence (P46092 whole entry): T2 sequence (whole entry)
Nature of the assay: Antagonist activity at human CCR10 expressed in human U2OS cells assessed as inhibition of CCL27-induced beta-arrestin recruitment pre-incubated for 30 mins before CCL27 stimulation for 90 or 180 mins by chemiluminescence method. Type of assay: functional, cell-based. The gist of the method: (§1)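 PathHunter β-arrestin complementation assay, antagonist mode. Cells co-express ProLink-tagged GPCR and enzyme-acceptor-tagged β-arrestin and are pre-incubated with sample for 30 min at 37 °C or room temperature. Dose-response: 10 points, 3-fold dilutions from 20 μM, in duplicate.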

A further assay deals with T4, Oxytocin receptor (Homo sapiens, UniProt P30559).
T4 sequence (P30559 whole entry): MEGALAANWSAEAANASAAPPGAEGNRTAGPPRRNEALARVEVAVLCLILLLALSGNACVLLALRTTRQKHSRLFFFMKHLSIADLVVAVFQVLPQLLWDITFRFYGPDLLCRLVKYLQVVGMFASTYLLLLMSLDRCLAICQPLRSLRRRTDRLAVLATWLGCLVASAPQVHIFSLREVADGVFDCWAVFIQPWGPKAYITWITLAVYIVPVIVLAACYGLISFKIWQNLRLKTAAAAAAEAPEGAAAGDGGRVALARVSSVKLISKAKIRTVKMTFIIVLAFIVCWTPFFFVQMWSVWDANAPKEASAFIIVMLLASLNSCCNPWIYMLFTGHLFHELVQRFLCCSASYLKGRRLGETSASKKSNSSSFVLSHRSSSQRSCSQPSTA
As to the kind of experiment: Antagonist activity at human OXTR expressed in CHOK1 cells assessed as oxytocin-induced beta-arrestin recruitment pre-incubated for 30 mins before oxytocin stimulation for 90 or 180 mins by chemiluminescence method. Type of assay: functional, cell-based. The gist of the method: as §1

Assay [9] concerns the target T5, Oxytocin receptor (Homo sapiens) (UniProt P30559).
T5 sequence (whole entry): T4 sequence (P30559 whole entry)
Nature of the assay: Antagonist activity at human OXTR expressed in CHOK1 cells assessed as oxytocin-induced beta-arrestin recruitment at 10 uM pre-incubated for 30 mins before oxytocin stimulation for 90 or 180 mins by chemiluminescence method. Type of assay: functional, cell-based. Details: scale not given: the % may be the effect or the level left.

In assay [10] the target is T6, Substance-K receptor (Homo sapiens) (UniProt P21452).
T6 sequence (whole entry): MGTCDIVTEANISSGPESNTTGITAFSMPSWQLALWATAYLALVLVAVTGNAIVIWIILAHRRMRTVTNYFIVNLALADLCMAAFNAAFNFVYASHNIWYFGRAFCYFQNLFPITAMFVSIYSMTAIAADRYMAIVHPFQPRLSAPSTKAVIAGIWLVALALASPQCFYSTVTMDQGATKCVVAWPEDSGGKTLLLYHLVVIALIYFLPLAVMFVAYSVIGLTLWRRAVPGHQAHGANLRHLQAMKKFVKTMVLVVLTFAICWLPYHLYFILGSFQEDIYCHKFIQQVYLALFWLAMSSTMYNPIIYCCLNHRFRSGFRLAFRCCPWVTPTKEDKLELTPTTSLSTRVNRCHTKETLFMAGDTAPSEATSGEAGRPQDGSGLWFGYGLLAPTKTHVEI
As to the kind of experiment: Antagonist activity at human TACR2 expressed in CHOK1 cells assessed as substance P-induced beta-arrestin recruitment at 10 uM pre-incubated for 30 mins before substance P stimulation for 90 or 180 mins by chemiluminescence method. In kind it is functional, cell-based. Details: scale not given: the % may be the effect or the level left.

Somatostatin receptor type 3, sequence (P32745 whole entry): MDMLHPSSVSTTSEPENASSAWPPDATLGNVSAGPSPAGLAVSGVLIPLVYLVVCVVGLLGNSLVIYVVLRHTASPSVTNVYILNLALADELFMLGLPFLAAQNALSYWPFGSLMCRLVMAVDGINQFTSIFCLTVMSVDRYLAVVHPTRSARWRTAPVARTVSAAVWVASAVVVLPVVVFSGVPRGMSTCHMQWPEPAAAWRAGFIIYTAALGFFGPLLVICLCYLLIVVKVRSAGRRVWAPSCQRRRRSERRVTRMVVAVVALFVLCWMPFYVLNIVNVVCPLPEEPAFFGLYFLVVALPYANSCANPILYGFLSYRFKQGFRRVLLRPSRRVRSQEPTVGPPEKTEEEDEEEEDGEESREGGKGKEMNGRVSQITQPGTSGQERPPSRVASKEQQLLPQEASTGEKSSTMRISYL

In general, IC50 refers to the concentration at which inhibition is half-maximal. Turning to `CC[C@H](C)[C@@H](OC(=O)/C=C/c1ccccc1)C(=O)N1CCC[C@H]1C(=O)NCC(=O)N(C)[C@@H](CC(C)C)C(=O)N[C@@H](C)C(=O)N(C)[C@H](Cc1ccccc1)C(=O)N1CCC[C@H]1C(=O)OC` (X1-PG[NMeL]A[dNMeF]P-OMe), the IC50 amounted to 16.7 µM in the assay with MDA-MB-231, 0.44 µM in assay [8] and 6.78 µM at Oxytocin receptor. Also, the inhibition result at Kallikrein-7 [1], on Kallikrein-7 [4] and at Kallikrein-7 [6] was “Active” in each case. Also, the Activity in [2] stood at 77%; in [5] it was 91%; in assay [7], 98%; in assay [9], 76%; in [10], 97%. In addition, in [3], the inhibition entry is “Dose-dependent effect”. Further, the result in the assay on MDA-MB-468 was Active.
